Assay results published in ChEMBL document CHEMBL1134965, “Discovery and biological characterization of capromorelin analogues with extended half-lives” (Bioorg Med Chem Lett, 2002).

Legend:
[1] = Volume of distribution was determined in canine following intravenous (iv) administration of drug (1 mg/kg).; format: ADME, organism-based, Canis lupus familiaris; conditions: dog, in vivo
In short: (§1)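 Male beagle dogs given 1 mg/kg intravenously. Plasma sampling gave clearance, volume of distribution and elimination half-life, with half-life calculated over 0–8 h.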

[2] = (§2) Oral half life was determined; format: ADME, organism-based; conditions: rat, in vivo
In short: (§3)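 Female Sprague–Dawley rats dosed orally at 1 mgA/kg (free base equivalents). Plasma concentration–time profile gave Cmax, Tmax and apparent oral t1/2.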

[3] = Plasma elimination half-life was determined in female Sprague-Dawley rats following intravenous (iv) administration of drug (1 mg/kg).; format: ADME, organism-based; conditions: rat
In short: (§4)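 Female Sprague–Dawley rats given a 1 mgA/kg (free base equivalents) iv dose. Plasma drug levels gave mean Vd, CL and t1/2.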

[4] = Volume of distribution was determined in female Sprague-Dawley rats following intravenous (iv) administration of drug (1 mg/kg).; format: ADME, organism-based; conditions: rat, in vivo; in short: as §4
[5] = Plasma clearance was determined in female Sprague-Dawley rats following intravenous (iv) administration of drug (1 mg/kg).; format: ADME, organism-based; conditions: rat; in short: as §4
[6] = (§5) Bioavailability; format: ADME, organism-based; conditions: rat, in vivo
In short: (§6)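 Bioavailability of the free base from a 1 mgA/kg oral dose compared with a 1 mgA/kg iv dose. Measured in female Sprague–Dawley rats and in male and female beagle dogs.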

[7] = Time taken by the compound to achieve maximum plasma concentration at a 1 mg/kg oral dose in male and female Beagle dogs.; format: ADME, organism-based, Canis lupus familiaris; set-up: dose 1 mg/kg, route oral; conditions: both, dog
In short: (§7)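 Male and female beagle dogs given a single 1 mgA/kg oral dose (free base equivalents). Plasma profile gave Cmax, Tmax and apparent oral t1/2.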

[8] = Maximum plasma concentration at a 1 mg/kg oral dose in female Sprague-Dawley rats; format: ADME, organism-based; set-up: dose 1 mg/kg, route oral; conditions: rat; in short: as §3
[9] = as §5; format: ADME, organism-based, Canis lupus familiaris; conditions: dog, in vivo; in short: as §6
[10] = Time taken by the compound to achieve maximum plasma concentration at a 1 mg/kg oral dose in female Sprague-Dawley rats; format: ADME, organism-based; set-up: dose 1 mg/kg, route oral; conditions: rat; in short: as §3
[11] = Plasma clearance was determined in canine following intravenous (iv) administration of drug (1 mg/kg).; format: ADME, organism-based, Canis lupus familiaris; conditions: dog; in short: as §1
[12] = as §2; format: ADME, organism-based, Canis lupus familiaris; conditions: dog, in vivo; in short: as §3
[13] = Plasma elimination half-life (08 h) was determined in canine following intravenous (iv) administration (1 mg/kg).; format: ADME, organism-based, Canis lupus familiaris; conditions: dog; in short: as §1
[14] = Maximum plasma concentration at a 1 mg/kg oral dose in male and female Beagle dogs.; format: ADME, organism-based, Canis lupus familiaris; set-up: dose 1 mg/kg, route oral; conditions: both, dog; in short: as §7
[15] = biological target: Growth hormone secretagogue receptor type 1 (Homo sapiens, UniProt Q92847); experiment: In vitro binding affinity against human type 1a growth hormone secretagogue receptor (hGHS-R1a), using [125I]ghrelin as radioligand.
In short: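 Competitive displacement of [125I]-ghrelin from membranes of HEK293 cells over-expressing hGHS-R1a. Ki values are the average of duplicate experiments.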

Rattus norvegicus [16] = species: Rattus norvegicus; experiment: In vitro effective concentration required for 50% stimulation of GH release in rat pituitary cell cultures.; format: functional; conditions: Pituitary gland cell
In short: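 Rat pituitary cell cultures exposed to compound. Released GH was quantified by rat-specific double-antibody radioimmunoassay. EC50 is the average of triplicate experiments.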

Rattus norvegicus [17] = experiment: In vivo effective dose required for 50% stimulation of GH release in anesthetized rat model.; format: functional
In short: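 Anesthetized Wistar rats given compound iv, with GH release as read-out. ED50 (mg/kg) is the average of triplicate experiments.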

[18] = Lipophilicity by octanol water distribution coefficient; format: physicochemical

Chain of Growth hormone secretagogue receptor type 1 (Q92847 whole entry): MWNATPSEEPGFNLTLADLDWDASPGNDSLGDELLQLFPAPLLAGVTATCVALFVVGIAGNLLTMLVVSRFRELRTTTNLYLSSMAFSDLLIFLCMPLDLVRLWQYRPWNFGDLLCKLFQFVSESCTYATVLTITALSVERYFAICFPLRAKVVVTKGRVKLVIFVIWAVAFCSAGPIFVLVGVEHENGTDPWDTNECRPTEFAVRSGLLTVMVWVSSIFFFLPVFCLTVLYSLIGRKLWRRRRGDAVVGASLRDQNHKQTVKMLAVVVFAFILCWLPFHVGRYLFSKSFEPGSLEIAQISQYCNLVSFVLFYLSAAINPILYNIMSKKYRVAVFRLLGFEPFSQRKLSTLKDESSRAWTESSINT

Structure (SMILES) | Vd [1] [L/kg] | half-life [2] [h] | half-life [3] [h] | Vd [4] [L/kg] | clearance [5] [mL/min/kg] | bioavailability [6] [%] | Tmax [7] [h] | Cmax [8] [ng/mL] | bioavailability [9] [%] | Tmax [10] [h] | clearance [11] [mL/min/kg] | half-life [12] [h] | half-life [13] [h] | Cmax [14] [ng/mL] | Ki [15] [nM] | EC50 (Rattus norvegicus [16]) [nM] | logD [18] | ED50 (Rattus norvegicus [17]) [mg/kg]
CN1N=C2CCN(C(=O)[C@@H](COCc3ccc(F)c(F)c3)NC(=O)C(C)(C)N)CC2(Cc2ccccc2)C1=O (stereo not given in full) | 3.5 | – | – | – | – | – | – | – | – | – | 17 | – | 2.7 | – | 18 | 10 | 1.7 | 0.3
CC(C)(N)C(=O)N[C@H](COCc1ccccc1)C(=O)N1CCC2=NN(C(C)(C)C)C(=O)C2(Cc2ccccc2)C1 (stereo not given in full) | 2.2 | – | – | – | – | – | – | – | – | – | 13 | – | 2.5 | – | – | – | 2.9 | –
CN1N=C2CCN(C(=O)[C@@H](COCc3ccccc3)NC(=O)C(C)(C)N)C[C@@]2(Cc2ccccc2)C1=O [CAPROMORELIN] | 2 | – | – | – | – | – | – | – | – | – | 19 | – | 1.3 | – | 7 | 3 | 1.7 | 0.05

More lines, in order of falling Ki [15], values ahead:

Vd [1] [L/kg] | half-life [2] [h] | half-life [3] [h] | Vd [4] [L/kg] | clearance [5] [mL/min/kg] | bioavailability [6] [%] | Tmax [7] [h] | Cmax [8] [ng/mL] | bioavailability [9] [%] | Tmax [10] [h] | clearance [11] [mL/min/kg] | half-life [12] [h] | half-life [13] [h] | Cmax [14] [ng/mL] | Ki [15] [nM] | EC50 (Rattus norvegicus [16]) [nM] | logD [18] | Structure (SMILES) | ED50 (Rattus norvegicus [17]) [mg/kg]
1.5 | 3.9 | 1.9 | 4.9 | 46 | 59 | 1.3 | 88 | 77 | 0.25 | 5.3 | 4.2 | 3.7 | 260 | 5 | 3 | 1.6 | CC(C)(N)C(=O)N[C@H](COCc1ccc(F)cc1F)C(=O)N1CCC2=NN(CC(F)(F)F)C(=O)[C@]2(Cc2ccccn2)C1 | 0.1
5.1 | – | – | – | – | – | – | – | – | – | 13 | – | 4.7 | – | 0.45 | 2 | 3 | CC(C)(N)C(=O)N[C@H](COCc1ccc(F)c(F)c1)C(=O)N1CCC2=NN(CC(F)(F)F)C(=O)C2(Cc2ccccc2)C1 (stereo not given in full) | > 10
5.9 | – | – | – | – | – | – | – | – | – | 19 | – | 3.9 | – | 0.34 | 4 | 2.9 | CC(C)(N)C(=O)N[C@H](COCc1ccc(F)c(F)c1)C(=O)N1CCC2=NN(C(C)(C)C)C(=O)C2(Cc2ccccc2)C1 (stereo not given in full) | > 10
